Data from paper PMC3190987 (The Journal of Biological Chemistry, 2011).
Like-named read-outs stand apart in the source and are kept apart here.

B1: 4hFosW (peptide)
chain: Ac-ASLDELQREIEQLEELNYALQKEIEDLQKQGAP-NH2
B2: FosW (peptide)
chain: Ac-ASLDELQAEIEQLEERNYALRKEIEDLQKQLEKLGAP-NH2

How the values were obtained:
[1] = homodimer; cited from earlier work
c-Jun [2] = molecular target: T1, c-Jun (Homo sapiens, UniProt P05412, S292Y); assay: Isothermal titration calorimetry; assay type: binding; details: for ΔH / ΔGbind (ITC) / TΔS (ΔH − ΔG): ITC, 20 °C; for ΔH: pH 7, one-site model; for ΔGbind (ITC): calculated by Equation 4; for TΔS (ΔH − ΔG): calculated from ΔH and ΔGbind
T1 sequence (P05412 with tags, fused parts or gaps S292Y): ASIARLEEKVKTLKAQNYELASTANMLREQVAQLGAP
Summary of the method: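 VP-ITC at 20 °C in 10 mM potassium phosphate, 100 mM KF, pH 7. Syringe peptide at 175–250 μM was injected 25 × 5 μl into cell peptide at 10–40 μM; syringe and cell partners were also swapped. Each run was done at least twice. Isotherms fitted to a 1:1 one-site model for Kd and ΔH. ΔG calculated at 293.15 K; TΔS from ΔH and ΔG.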

c-Jun [3] = molecular target: T1, c-Jun; assay: CD spectra of heterodimeric complexes with c-Jun; details: for θ222/θ208 (20 °C) / Fraction helical (fH): heterodimer with c-Jun; for θ222/θ208 (20 °C): CD, 150 μM total peptide, pH 7, 20 °C; for Fraction helical (fH): from θ222, 20 °C
Summary of the method: (§1)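 CD spectra of homodimeric or c-Jun heterodimeric samples, 150 μM total peptide, 10 mM potassium phosphate, 100 mM KF, pH 7, 1-mm cell. Scans 300–190 nm at 20 °C (pre- and post-melt) and at −8 °C. Converted to molar residue ellipticity, giving θ222/θ208. Fraction helicity taken from θ222 with k = 2.4 and T = 293 K.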

c-Jun-DHFR2 = assay: Growth competition under PCA conditions; assay type: cell-based, Escherichia coli; details: M9 minimal media with trimethoprim and IPTG; A600 hourly, in duplicate
Summary of the method: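 Split murine DHFR complementation in E. coli: library peptide fused to DHFR fragment 1, c-Jun to fragment 2, both lac-driven. Strains came from single colonies on PCA plates with sequence-verified plasmids. Growth rates were monitored under selection in M9 minimal medium with ampicillin, chloramphenicol, kanamycin, trimethoprim and IPTG (1 mM induction).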

[4] = CD spectra of peptides in isolation; assay type: physicochemical; details: for helicity in isolation: peptide in isolation, from θ222, 20 °C
Summary of the method: as §1

[5] = Thermal melts followed by CD at 222 nm, homodimers; assay type: physicochemical; details: homodimer; CD 222 nm, 150 μM total peptide, pH 7
Summary of the method: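 CD thermal denaturation at 222 nm, 150 μM total peptide, 10 mM potassium phosphate, 100 mM KF, pH 7. Started at −8 °C and stepped in 1 °C increments with a 30 s hold, signal averaged over 4 s per point. Tm obtained by least-squares fit to a two-state model (modified Gibbs-Helmholtz).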

c-Jun [6] = molecular target: T1, c-Jun; assay: CD dimer exchange experiment; assay type: binding; details: CD spectra, total peptide 150 μM
Summary of the method: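 Equilibrium mixing followed by CD in 10 mM potassium phosphate, 100 mM KF, pH 7. Spectra recorded for the c-Fos homodimer and for the test peptide–c-Jun heterodimer, each at 150 μM total peptide. Equal volumes of the two solutions were then mixed, keeping the final total peptide at 150 μM, and the spectrum was re-recorded.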

c-Jun [7] = molecular target: T1, c-Jun; details: heterodimer with c-Jun; cited from earlier work
[8] = molecular target: c-Jun (37-residue leucine zipper peptide); assay: ITC
[9] = molecular target: c-Jun (37-residue leucine zipper peptide); assay: CD thermal denaturation

| Molecule | ΔH (c-Jun [2]) | ΔGbind (ITC) (c-Jun [2]) | TΔS (ΔH − ΔG) (c-Jun [2]) | θ222/θ208 (20 °C) (c-Jun [3]) | Fraction helical (fH) (c-Jun [3]) | affinity for c-Jun by E. coli growth rate (c-Jun-DHFR2) | Ka [8] | Kd [9] | also measured |
| --- | --- | --- | --- | --- | --- | --- | --- | --- | --- |
| ASIARLEEKVKTLKAQNYELASTANMLREQVAQLGAP [c-Jun] |  |  |  |  |  |  |  |  | Tm [1]: 24 °C |
| ASLDELQAEIEQLEERNYALRKEIEDLQKQLEKLGAP [FosW] | -10.6 ± 0.2 kcal/mol | -9.9 ± 0.1 kcal/mol | -0.7 ± 0.2 kcal/mol | 1.0 | 35.8% | much improved affinity over c-Fos |  |  | helicity in isolation [4]: 43.7% |
| ASLDELQREIEQLEELNYALQKEIEDLQKQGAP [4hFosW] | -14.1 ± 0.2 kcal/mol | -8.8 ± 0.1 kcal/mol | -5.3 ± 0.2 kcal/mol | 0.99 | 60.4% | much improved affinity over c-Fos |  |  | loss of stability of complex with c-Jun relative to c-Jun-FosW (c-Jun [2]; ITC free energy of binding): around 1 kcal/mol; magnitude of the CD peak at 222 nm (c-Jun [3]; heterodimeric complex with c-Jun, 20 °C): approximately −112 millidegrees; gain in helicity of complex with c-Jun over c-Jun-FosW (c-Jun [3]; measured helicity by CD): ~25%; Tm [5]: 36 °C; gain in helicity in isolation relative to FosW [4]: ~7%; magnitude of the CD peak at 222 nm ([4]; homodimeric complex, 20 °C): approximately −87 millidegrees; ratio θ222/θ208 ([4]; peptide in isolation (homodimeric)): ~1.0; helicity in isolation [4]: 50.6%; specificity for c-Jun in the presence of c-Fos (c-Jun [6]): specific for c-Jun in the presence of c-Fos |
| ASTDTLQAETDQLEDEKYALQTEIANLLKEKEKLGAP [c-Fos] | -0.8 ± 0.4 kcal/mol | -6.1 ± 0.4 kcal/mol | 5.3 ± 0.5 kcal/mol | 0.75 | 3.6% | lower affinity interaction |  |  | Tm (c-Jun [7]): 16 °C |
| c-Fos (37-residue leucine zipper peptide) |  |  |  |  |  |  | 38000 M⁻¹ | 26600 nM |  |
| B1 |  |  |  |  |  |  | 2.1e+06 M⁻¹ | 487 nM | dH [8]: -14.1 kcal/mol; stoichiometry N [8]: 1.05; Tm [9]: 49 °C |
| B2 |  |  |  |  |  |  | 2.2e+07 M⁻¹ | 45 nM | dH [8]: -10.6 kcal/mol; stoichiometry N [8]: 0.65; Tm [9]: 63 °C |
